What all share (assay type): functional
What all share (conditions): read-out: ED50 (the source's name)

Test [1] is described as follows: Cytotoxicity against human HEPA 59T/VGH cells by methylene blue staining method. An outline of the steps:
(§1)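 Tumor cells cultured in RPMI-1640 medium and exposed to test sample for 72 h. Growth inhibition read by methylene blue staining (absorbance). ED50 taken as the concentration giving 50% reduction of absorbance relative to untreated cells.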

The subject of test [2] is HeLa. The experiment in a line: Cytotoxicity against human HeLa cells by methylene blue staining method. The method in brief:
as §1

For test [3], the system named is KB. The experiment in a line: Cytotoxicity against human KB cells by methylene blue staining method. An outline of the steps:
as §1

SMILES strings stand for the structures. Converted amounts (≈) assume the structure as drawn.

Consider `C=C1C(=O)O[C@H]2/C=C(/COC(C)=O)[C@@H](O)C[C@H]3O[C@@]3(C)C[C@@H](OC(=O)/C(C)=C/C)[C@@H]12`, for which the values for the EC50 in test [1], in test [2] and in test [3] were 7 µg/mL (≈ 16.6 µM), 7.5 µg/mL (≈ 17.8 µM) and 4.3 µg/mL (≈ 10.2 µM), respectively.
`C=C1C(=O)O[C@H]2/C=C(/C)[C@H](O)C[C@H]3O[C@@]3(C)C[C@@H](OC(=O)/C(C)=C/C)[C@@H]12`: the figures for the EC50 in test [1], in test [2] and in test [3] were 4.4 µg/mL (≈ 12.1 µM), 3.1 µg/mL (≈ 8.55 µM) and 3.2 µg/mL (≈ 8.83 µM), respectively.
The matching figures for `COc1cccc2c1C(=O)c1c(O)c3c(c(O)c1C2=O)C[C@@](O)(C(=O)CO)C[C@@H]3O[C@H]1C[C@H](N)[C@H](O)[C@H](C)O1` [DOXORUBICIN]: 0.19 µg/mL (≈ 0.35 µM), 0.14 µg/mL (≈ 0.258 µM) and 0.15 µg/mL (≈ 0.276 µM).
On to `C=C1C(=O)O[C@@H]2/C=C(\C)C(=O)/C=C/[C@](C)(O)C[C@@H](OC(=O)/C(C)=C/C)[C@@H]12` [EUPAHELIANGOLIDE A], for which the EC50 in test [1] turned out to be 3.5 µg/mL (≈ 9.71 µM); in test [2], 3.3 µg/mL (≈ 9.16 µM); in test [3], 3.5 µg/mL (≈ 9.71 µM).
As for `C=C1C(=O)O[C@H]2[C@H]1[C@H](OC(=O)/C(C)=C/C)CC(=C)[C@H](O)[C@@H]1O[C@@H]1[C@]1(C)O[C@H]21` [EUPAKIRUNSIN A], the EC50 was determined as 4.4 µg/mL (≈ 11.7 µM) in test [1], 8.9 µg/mL (≈ 23.6 µM) in test [2] and 5.5 µg/mL (≈ 14.6 µM) in test [3].
For `C=C1C(=O)O[C@H]2/C=C(\C)[C@H](O)/C=C\[C@](C)(O)C[C@@H](OC(=O)/C(C)=C/C)[C@@H]12` [EUPAKIRUNSIN B], in that order: > 20 µg/mL, > 20 µg/mL and > 20 µg/mL.
Take `C=C1C(=O)O[C@H]2[C@H]1[C@H](OC(=O)/C(C)=C/C)C[C@H](C)[C@H](O)CC(=O)[C@]1(C)O[C@H]21` [EUPAKIRUNSIN C]: the EC50 in test [1] turned out to be 8.6 µg/mL (≈ 22.7 µM); in test [2], 7.1 µg/mL (≈ 18.8 µM); in test [3] it was 8.1 µg/mL (≈ 21.4 µM).
On to `C=C1C(=O)O[C@H]2/C=C(\C)[C@]3(O)CC[C@](C)(C[C@@H](OC(=O)/C(C)=C/C)[C@@H]12)O3` [EUPAKIRUNSIN D], for which the EC50 in test [1] was determined as 5 µg/mL (≈ 13.8 µM); in test [2], 5.8 µg/mL (≈ 16 µM); in test [3], 4.8 µg/mL (≈ 13.2 µM).
For `C=C1C(=O)O[C@H]2/C=C(\C)C(=O)[C@@H]3O[C@H]3[C@](C)(O)C[C@@H](OC(=O)/C(C)=C/C)[C@@H]12` [EUPAKIRUNSIN E], in that order: > 20 µg/mL, > 20 µg/mL and > 20 µg/mL.
Turning to `C=C1C(=O)O[C@H]2/C=C(/C)[C@@H](O)C[C@H]3O[C@@]3(C)C[C@@H](OC(=O)/C(C)=C/C)[C@@H]12` [HELIANGIN], the EC50 in test [1] came to 2 µg/mL (≈ 5.52 µM); in test [2], 4.4 µg/mL (≈ 12.1 µM); in test [3] it was 1.8 µg/mL (≈ 4.97 µM).

Values taken from ChEMBL document CHEMBL1158764, “Cytotoxic sesquiterpene lactones from Eupatorium kiirunense, a coastal plant of Taiwan” (2005).
